From ChEMBL document CHEMBL1165943, “Design and synthesis of new anticancer pyrimidines with multiple-kinase inhibitory effect” (Bioorg Med Chem, 2010)
Active and inactive are the calls of the source. The calls are words filed in the database; no cut-off is given here.

Legend:
NCI-H460 = test: Cytotoxicity against human NCI-H460 cells assessed as cell growth at 0.01 uM after 48 hrs by sulforhodamine B assay; assay type: functional; settings: NCI-H460, 48 h, read-out: Activity
HOP-62 [1] = test: Growth inhibition of human HOP62 cells after 48 hrs by sulforhodamine B assay; assay type: functional, cell-based; settings: HOP-62, 48 h; for CC50: read-out: LC50 (the source's name)
Procedure, shortened: (§1)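 Cells grown in RPMI 1640 with 5% FBS and 2 mM L-glutamine, seeded at 5,000–40,000 cells/well according to doubling time. After 24 h, time-zero plates are TCA-fixed. Five concentrations (10-fold or ½log dilutions, DMSO stocks) are applied for 48 h at 37 °C, 5% CO₂. Cells are TCA-fixed, SRB-stained and read at 515 nm. IC₅₀ is taken from [(Ti−Tz)/(C−Tz)]×100 = 50.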

MDA-MB-231 [2] = test: Cytotoxicity against human MDA-MB-231 cells assessed as cell growth at 0.01 uM after 48 hrs by sulforhodamine B assay; assay type: functional; settings: MDA-MB-231, 48 h, read-out: Activity
HT-29 = test: Cytotoxicity against human HT-29 cells assessed as cell growth at 100 nM after 48 hrs by sulforhodamine B assay; assay type: functional; settings: HT-29, 48 h, read-out: Activity
OVCAR-5 = test: Cytotoxicity against human OVCAR5 cells assessed as cell growth at 10 uM after 48 hrs by sulforhodamine B assay; assay type: functional; settings: OVCAR-5, 48 h, read-out: Activity
TK-10 [3] = test: Cytotoxicity against human TK10 cells assessed as cell growth at 10 uM after 48 hrs by sulforhodamine B assay; assay type: functional; settings: TK-10, 48 h, read-out: Activity
EKVX [4] = test: Cytotoxicity against human EKVX cells assessed as cell growth at 0.01 uM after 48 hrs by sulforhodamine B assay; assay type: functional; settings: read-out: Activity
A498 = test: Cytotoxicity against human A498 cells assessed as cell growth at 1 uM after 48 hrs by sulforhodamine B assay; assay type: functional; settings: A498, 48 h, read-out: Activity
Procedure, shortened: (§2)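 Cells grown in RPMI 1640 with 5% FBS and 2 mM L-glutamine, seeded at 5,000–40,000 cells/well by doubling time. Time-zero plates TCA-fixed after 24 h. Five concentrations (10-fold or half-log dilutions from DMSO stock) added; 48 h at 37 °C, 5% CO2. Cold TCA fixation (final 10%, 60 min, 4 °C), 0.4% SRB stain, dye solubilized in 10 mM trizma base, A515.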

Malme-3M [5] = test: Cytotoxicity against human MALME-3M cells assessed as cell growth at 10 uM after 48 hrs by sulforhodamine B assay; assay type: functional; settings: read-out: Activity
MDA-MB-468 = test: Cytotoxicity against human MDA-MB-468 cells assessed as cell growth at 1 uM after 48 hrs by sulforhodamine B assay; assay type: functional; settings: MDA-MB-468, 48 h, read-out: Activity
HOP-62 [6] = test: Cytotoxicity against human HOP62 cells assessed as cell growth at 10 uM after 48 hrs by sulforhodamine B assay; assay type: functional; settings: HOP-62, 48 h, read-out: Activity
OVCAR-4 [7] = test: Growth inhibition of human OVCAR4 cells after 48 hrs by sulforhodamine B assay; assay type: functional, cell-based; settings: for CC50: read-out: LC50 (the source's name); procedure, shortened: as §1
SF-539 = test: Cytotoxicity against human SF539 cells assessed as cell growth at 10 uM after 48 hrs by sulforhodamine B assay; assay type: functional; settings: SF-539, 48 h, read-out: Activity
SK-MEL-5 = test: Cytotoxicity against human SK-MEL-5 cells assessed as cell growth at 1 uM after 48 hrs by sulforhodamine B assay; assay type: functional; settings: SK-MEL-5, 48 h, read-out: Activity
KM12 [8] = test: Cytotoxicity against human KM12 cells assessed as cell growth at 1 uM after 48 hrs by sulforhodamine B assay; assay type: functional; settings: KM12, 48 h, read-out: Activity
NCI-H522 = test: Growth inhibition of human NCI-H522 cells after 48 hrs by sulforhodamine B assay; assay type: functional, cell-based; settings: NCI-H522, 48 h; for CC50: read-out: LC50 (the source's name); procedure, shortened: as §1
BT-549 = test: Cytotoxicity against human BT549 cells assessed as cell growth at 10 uM after 48 hrs by sulforhodamine B assay; assay type: functional; settings: BT-549, 48 h, read-out: Activity; procedure, shortened: as §2
Malme-3M [9] = test: Cytotoxicity against human MALME-3M cells assessed as cell growth at 0.01 uM after 48 hrs by sulforhodamine B assay; assay type: functional; settings: read-out: Activity
KM12 [10] = test: Cytotoxicity against human KM12 cells assessed as cell growth at 0.001 uM after 48 hrs by sulforhodamine B assay; assay type: functional; settings: KM12, 48 h, read-out: Activity
OVCAR-4 [11] = test: Cytotoxicity against human OVCAR4 cells assessed as cell growth at 1 uM after 48 hrs by sulforhodamine B assay; assay type: functional; settings: OVCAR-4, 48 h, read-out: Activity
TK-10 [12] = test: Cytotoxicity against human TK10 cells assessed as cell growth at 0.01 uM after 48 hrs by sulforhodamine B assay; assay type: functional; settings: TK-10, 48 h, read-out: Activity
RXF 393 = test: Growth inhibition of human RXF393 cells after 48 hrs by sulforhodamine B assay; assay type: functional, cell-based; procedure, shortened: as §1
M14 [13] = test: Cytotoxicity against human M14 cells assessed as cell growth at 100 nM after 48 hrs by sulforhodamine B assay; assay type: functional; settings: M14, 48 h, read-out: Activity
MOLT-4 = test: Cytotoxicity against human MOLT4 cells assessed as cell growth at 100 nM after 48 hrs by sulforhodamine B assay; assay type: functional; settings: MOLT-4, 48 h, read-out: Activity
UO-31 = test: Cytotoxicity against human UO31 cells assessed as cell growth at 10 uM after 48 hrs by sulforhodamine B assay; assay type: functional; settings: UO-31, 48 h, read-out: Activity
786-0 = test: Cytotoxicity against human 786-0 cells assessed as cell growth at 0.001 uM after 48 hrs by sulforhodamine B assay; assay type: functional; settings: 786-0, 48 h, read-out: Activity; procedure, shortened: as §2
DU-145 = test: Cytotoxicity against human DU145 cells assessed as cell growth at 100 nM after 48 hrs by sulforhodamine B assay; assay type: functional; settings: DU-145, 48 h, read-out: Activity
EKVX [14] = test: Growth inhibition of human EKVX cells after 48 hrs by sulforhodamine B assay; assay type: functional, cell-based; settings: for CC50: read-out: LC50 (the source's name); procedure, shortened: as §1
MDA-MB-435 = test: Growth inhibition of human MDA-MB-435 cells after 48 hrs by sulforhodamine B assay; assay type: functional, cell-based; settings: MDA-MB-435, 48 h; for CC50: read-out: LC50 (the source's name); procedure, shortened: as §1
M14 [15] = test: Cytotoxicity against human M14 cells assessed as cell growth at 1 uM after 48 hrs by sulforhodamine B assay; assay type: functional; settings: M14, 48 h, read-out: Activity
HCT-116 = test: Cytotoxicity against human HCT116 cells assessed as cell growth at 1 uM after 48 hrs by sulforhodamine B assay; assay type: functional; settings: HCT-116, 48 h, read-out: Activity
MDA-MB-231 [16] = test: Cytotoxicity against human MDA-MB-231 cells assessed as cell growth at 100 nM after 48 hrs by sulforhodamine B assay; assay type: functional; settings: MDA-MB-231, 48 h, read-out: Activity

In the case of `CC(=O)c1ccccc1-c1ccc(-c2ccnc(NC(=O)Nc3cc(N4CCOCC4)cc(C(F)(F)F)c3)n2)cn1`, the growth at 0.01 µM (NCI-H460) is reported as 110%, the GI50 (HOP-62 [1]) is reported as > 100 µM and the IC50 (HOP-62 [1]) is reported as 4.29 µM. The TGI (HOP-62 [1]) was > 100 µM, the CC50 (HOP-62 [1]) was > 100 µM and the growth at 0.01 µM (MDA-MB-231 [2]) was 99%. The growth at 0.1 µM (HT-29) was 98%, the growth at 10 µM (OVCAR-5) was 118% and the growth at 10 µM (TK-10 [3]) was 27%. For the same molecule, the growth at 0.01 µM (EKVX [4]) was 94%, the growth at 1 µM (A498) was 83% and the growth at 10 µM (Malme-3M [5]) was 61%. For the same molecule, the growth at 1 µM (MDA-MB-468) was 109%, the growth at 10 µM (HOP-62 [6]) was 19% and the TGI (OVCAR-4 [7]; Homo sapiens, OVCAR-4, 48 h) was > 100 µM. For the same molecule, the CC50 (OVCAR-4 [7]; Homo sapiens, OVCAR-4, 48 h) was > 100 µM, the IC50 (OVCAR-4 [7]; ovcar-4) was “Not Active” and the growth at 10 µM (SF-539) was 56%. For the same molecule, the growth at 1 µM (SK-MEL-5) was 33%, the growth at 1 µM (KM12 [8]) was 86% and the GI50 (NCI-H522) was > 100 µM. For the same molecule, the IC50 (NCI-H522) was 63.2 µM, the TGI (NCI-H522) was > 100 µM and the CC50 (NCI-H522) was > 100 µM. It also gave a growth at 10 µM (BT-549) of 46%, a growth at 0.01 µM (Malme-3M [9]) of 103% and a growth at 0.001 µM (KM12 [10]) of 103%. For the same molecule, the growth at 1 µM (OVCAR-4 [11]) was 48%, the growth at 0.01 µM (TK-10 [12]) was 117% and the LC50 (RXF 393) was “inactive”. The GI50 (RXF 393; Homo sapiens, RXF 393, 48 h) was > 100 µM, the TGI (RXF 393; Homo sapiens, RXF 393, 48 h) was 3.5 µM and the IC50 (RXF 393; Homo sapiens, RXF 393, 48 h, read-out: IC50) was 1.27 µM. For the same molecule, the growth at 0.1 µM (M14 [13]) was 77%, the growth at 0.1 µM (MOLT-4) was 75% and the growth at 10 µM (UO-31) was 86%. The growth at 0.001 µM (786-0) was 103%, the growth at 0.1 µM (DU-145) was 77% and the GI50 (EKVX [14]) was > 100 µM. The IC50 (EKVX [14]) was > 100 µM, the TGI (EKVX [14]) was > 100 µM and the CC50 (EKVX [14]) was > 100 µM. For the same molecule, the GI50 (MDA-MB-435) was > 100 µM, the IC50 (MDA-MB-435) was > 100 µM and the TGI (MDA-MB-435) was > 100 µM. For the same molecule, the CC50 (MDA-MB-435) was > 100 µM, the growth at 1 µM (M14 [15]) was 9% and the growth at 1 µM (HCT-116) was 69%. The growth at 0.1 µM (MDA-MB-231 [16]) was 84%.

In the case of `CC(=O)Nc1cccc(-c2ccc(-c3ccnc(NC(=O)Nc4cc(C(F)(F)F)cc(C(F)(F)F)c4)n3)cn2)c1.Cl`, the growth at 0.01 µM (NCI-H460) is reported as 93%, the GI50 (HOP-62 [1]) is reported as 4.88 µM and the IC50 (HOP-62 [1]) is reported as 4.88 µM. The TGI (HOP-62 [1]) was 26.8 µM, the CC50 (HOP-62 [1]) was > 100 µM and the growth at 0.01 µM (MDA-MB-231 [2]) was 93%. The growth at 0.1 µM (HT-29) was 101%, the growth at 10 µM (OVCAR-5) was -96% and the growth at 10 µM (TK-10 [3]) was -54%. It also gave a growth at 0.01 µM (EKVX [4]) of 79%, a growth at 1 µM (A498) of 41% and a growth at 10 µM (Malme-3M [5]) of -49%. The growth at 1 µM (MDA-MB-468) was -79%, the growth at 10 µM (HOP-62 [6]) was -36% and the GI50 (OVCAR-4 [7]; Homo sapiens, OVCAR-4, 48 h) was 1.57 µM. For the same molecule, the TGI (OVCAR-4 [7]; Homo sapiens, OVCAR-4, 48 h) was 11.1 µM, the IC50 (OVCAR-4 [7]; Homo sapiens, OVCAR-4, 48 h, read-out: IC50) was 1.57 µM and the CC50 (OVCAR-4 [7]; Homo sapiens, OVCAR-4, 48 h) was 39 µM. For the same molecule, the growth at 10 µM (SF-539) was -98%, the growth at 1 µM (SK-MEL-5) was 100% and the growth at 1 µM (KM12 [8]) was -10%. For the same molecule, the GI50 (NCI-H522) was 1.71 µM, the IC50 (NCI-H522) was 1.71 µM and the TGI (NCI-H522) was 5.85 µM. The CC50 (NCI-H522) was 35.3 µM, the growth at 10 µM (BT-549) was -97% and the growth at 0.01 µM (Malme-3M [9]) was 88%. For the same molecule, the growth at 0.001 µM (KM12 [10]) was 99%, the growth at 1 µM (OVCAR-4 [11]) was 4% and the growth at 0.01 µM (TK-10 [12]) was 102%. For the same molecule, the LC50 (RXF 393) was “inactive”, the TGI (RXF 393) was “inactive” and the IC50 (RXF 393; rxf 393) was “Not Active”. For the same molecule, the growth at 0.1 µM (M14 [13]) was 92%, the growth at 0.1 µM (MOLT-4) was 69% and the growth at 10 µM (UO-31) was -75%. For the same molecule, the growth at 0.001 µM (786-0) was 96%, the growth at 0.1 µM (DU-145) was 102% and the GI50 (EKVX [14]) was 1.44 µM. The IC50 (EKVX [14]) was 1.44 µM, the TGI (EKVX [14]) was 5.71 µM and the CC50 (EKVX [14]) was > 100 µM. It also gave a GI50 (MDA-MB-435) of 2.31 µM, an IC50 (MDA-MB-435) of 2.31 µM and a TGI (MDA-MB-435) of 6.8 µM. For the same molecule, the CC50 (MDA-MB-435) was > 100 µM, the growth at 1 µM (M14 [15]) was -68% and the growth at 1 µM (HCT-116) was -35%. For the same molecule, the growth at 0.1 µM (MDA-MB-231 [16]) was 77%.
